Results published in ChEMBL document CHEMBL1141070, “Synthesis and biological activity of flurbiprofen analogues as selective inhibitors of beta-amyloid(1)(-)(42) secretion” (J Med Chem, 2005).
pIC50: −log10 of the molar value.

Experiments:
[1] = Time to achieve maximal concentration in rats after 0.2 mg/kg intravenous dose; assay type: ADME, organism-based; design: dose 0.2 mg/kg, route intravenous; conditions: rat, in vivo
[2] = Maximal concentration in rats after 0.2 mg/kg intravenous dose; assay type: ADME, organism-based; design: dose 0.2 mg/kg, route intravenous; conditions: rat, in vivo
[3] = molecular target: T1, Amyloid-beta precursor protein (Homo sapiens, UniProt P05067); conditions: at 100 µM
Target sequence in this assay (P05067 whole entry, canonical isoform): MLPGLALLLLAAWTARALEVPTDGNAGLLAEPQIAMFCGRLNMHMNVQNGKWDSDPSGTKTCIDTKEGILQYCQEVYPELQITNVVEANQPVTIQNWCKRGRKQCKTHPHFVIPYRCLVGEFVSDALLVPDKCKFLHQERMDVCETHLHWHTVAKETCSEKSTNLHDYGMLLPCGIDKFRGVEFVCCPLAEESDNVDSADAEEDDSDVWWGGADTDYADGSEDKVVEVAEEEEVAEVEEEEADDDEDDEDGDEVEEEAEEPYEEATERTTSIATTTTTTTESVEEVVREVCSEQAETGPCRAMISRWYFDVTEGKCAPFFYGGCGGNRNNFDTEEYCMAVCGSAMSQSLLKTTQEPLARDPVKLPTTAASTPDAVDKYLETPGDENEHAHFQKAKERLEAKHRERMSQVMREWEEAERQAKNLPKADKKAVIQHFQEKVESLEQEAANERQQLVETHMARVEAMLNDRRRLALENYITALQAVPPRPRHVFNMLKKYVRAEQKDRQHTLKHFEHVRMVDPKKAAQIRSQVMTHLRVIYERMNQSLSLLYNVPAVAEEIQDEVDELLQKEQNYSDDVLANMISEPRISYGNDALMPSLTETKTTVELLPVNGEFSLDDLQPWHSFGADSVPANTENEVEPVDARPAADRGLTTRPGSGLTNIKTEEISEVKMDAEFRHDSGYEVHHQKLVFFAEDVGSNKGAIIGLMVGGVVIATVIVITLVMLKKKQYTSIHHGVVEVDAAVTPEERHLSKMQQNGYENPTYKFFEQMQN

[4] = molecular target: Cytochrome P450 2C9 (Homo sapiens, UniProt P11712); assay: Interaction with human cytochrome P450 isoform 2C9 expressed in baculovirus-insect cells; assay type: ADME
Summary of the method: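 Microsomes from baculovirus-insect cells expressing human CYP1A2, 2C9, 2C19, 2D6 or 3A4. Compound serially diluted with an NADPH-regenerating mix (16.3 μM NADP+, 0.83 mM glucose-6-phosphate, 0.83 mM MgCl2, 0.4 U/mL G6PDH). Pre-warmed 10 min at 37 °C, then isoform-specific substrate added in 0.35 M potassium phosphate pH 7.4. Fluorometric read-out; IC50 by nonlinear regression.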

[5] = Area under curve after administration to rats at a dose of 0.5 mg/kg orally; assay type: ADME, organism-based; design: dose 0.5 mg/kg, route oral; conditions: rat, in vivo, po
[6] = Maximal concentration in rats after 0.5 mg/kg oral dose; assay type: ADME, organism-based; design: dose 0.5 mg/kg, route oral; conditions: rat, in vivo
[7] = Time to achieve maximal concentration in rats after 0.5 mg/kg oral dose; assay type: ADME, organism-based; design: dose 0.5 mg/kg, route oral; conditions: rat, in vivo
[8] = Total body clearance after administration to rats at a dose of 0.2 mg/kg intravenously; assay type: ADME, organism-based; design: dose 0.2 mg/kg, route intravenous; conditions: rat, in vivo, iv
[9] = Area under curve after administration to rats at a dose of 0.2 mg/kg intravenously; assay type: ADME, organism-based; design: dose 0.2 mg/kg, route intravenous; conditions: rat, in vivo, iv
[10] = molecular target: T1, Amyloid-beta precursor protein; assay: Inhibitory concentration against beta-amyloid-42 (Abeta42) secretion was evaluated in human neuroglioma cells (H4-APP695NL); assay type: functional, cell-based
Summary of the method: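 H4-APP695NL human neuroglioma cells (APP695 Swedish K595N/M596L) seeded at 2 × 10^5/well and grown 24 h to confluence. Increasing compound concentrations added overnight; DMSO 1% as vehicle. Supernatant Aβ42 or Aβ40 measured by electrochemiluminescence immunoassay: biotinylated 4G8 plus C-terminus-specific rabbit antibodies, captured on streptavidin beads.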
Target sequence in this assay (P05067 18-770 limits assumed): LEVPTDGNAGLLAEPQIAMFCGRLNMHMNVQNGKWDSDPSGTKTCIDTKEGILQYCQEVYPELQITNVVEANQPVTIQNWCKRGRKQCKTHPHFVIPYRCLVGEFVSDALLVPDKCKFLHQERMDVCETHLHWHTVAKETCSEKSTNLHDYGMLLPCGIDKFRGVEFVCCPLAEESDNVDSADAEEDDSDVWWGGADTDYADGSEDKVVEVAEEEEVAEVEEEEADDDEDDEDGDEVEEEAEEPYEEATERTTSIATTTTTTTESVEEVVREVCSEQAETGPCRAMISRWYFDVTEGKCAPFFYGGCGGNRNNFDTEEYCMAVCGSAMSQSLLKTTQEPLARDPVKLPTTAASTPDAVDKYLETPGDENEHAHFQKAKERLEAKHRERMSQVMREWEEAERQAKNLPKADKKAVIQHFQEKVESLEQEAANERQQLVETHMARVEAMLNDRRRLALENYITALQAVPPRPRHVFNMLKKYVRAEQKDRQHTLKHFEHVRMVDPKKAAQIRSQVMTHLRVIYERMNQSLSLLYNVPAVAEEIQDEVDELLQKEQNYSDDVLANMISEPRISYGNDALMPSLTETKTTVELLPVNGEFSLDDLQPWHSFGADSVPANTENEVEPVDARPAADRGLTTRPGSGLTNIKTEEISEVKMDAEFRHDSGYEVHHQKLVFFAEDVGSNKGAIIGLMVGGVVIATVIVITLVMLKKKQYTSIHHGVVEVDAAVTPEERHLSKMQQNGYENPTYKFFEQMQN

Cytochrome P450 2C9, sequence (P11712 whole entry, canonical isoform): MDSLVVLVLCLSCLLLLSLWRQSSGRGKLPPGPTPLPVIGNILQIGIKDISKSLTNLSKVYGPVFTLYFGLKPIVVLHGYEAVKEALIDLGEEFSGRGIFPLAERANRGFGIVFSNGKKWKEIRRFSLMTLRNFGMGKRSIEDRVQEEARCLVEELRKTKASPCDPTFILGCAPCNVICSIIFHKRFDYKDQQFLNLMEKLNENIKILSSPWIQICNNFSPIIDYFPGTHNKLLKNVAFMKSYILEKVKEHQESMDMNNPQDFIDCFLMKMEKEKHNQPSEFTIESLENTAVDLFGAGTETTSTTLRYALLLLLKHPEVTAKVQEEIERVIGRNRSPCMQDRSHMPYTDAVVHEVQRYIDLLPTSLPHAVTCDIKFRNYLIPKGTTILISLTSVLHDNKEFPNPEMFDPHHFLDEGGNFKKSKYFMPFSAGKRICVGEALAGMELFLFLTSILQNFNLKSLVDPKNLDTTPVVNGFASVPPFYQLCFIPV

O=C(O)C1(c2ccc(-c3ccc(OC4CCC(C(F)(F)F)CC4)cc3)c(F)c2)CC1 (stereo not given)
Tmax [1]: 0.25 h
Cmax [2]: 600 ng/mL
inhibition [3]: 70%
pIC50 [4]: 4.75
AUC [5]: 6 µg/h/mL
Cmax [6]: 300 ng/mL
Tmax [7]: 8 h
Clearance [8]: 0.313 mL/min/kg
AUC [9]: 11 µg/h/mL
pIC50 [10]: 4.70
